ChEMBL document CHEMBL4715793 (J Med Chem, 2016)
pEC50: −log10 of the molar value. Active and inactive are the calls of the source. The rule behind the calls is not given here.

Columns and labels:
Hepacivirus hominis [1] = experiment: Inhibition of HCV NS3/4a protease
Hepatitis C virus [2] = experiment: Synergistic antiviral activity against HCV J6/JFH/JC1 infected in human HuH7.5 cells assessed as inhibition of viral protein levels at 6.25 uM in presence of daclatasvir measured after 72 hrs by western blot analysis; format: functional, organism-based; conditions: Hepacivirus hominis
How it was run: (§1)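 Huh7.5 cells infected with HCV (45 IU/cell) and simultaneously treated with compound (6.25 μM) alone, DAA alone, or both. […] Intracellular protein analysed by Western blot at 72 h. At least triplicate, mean ± SD, Student's t test.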

Hepatitis C virus [3] = experiment: Synergistic antiviral activity against HCV J6/JFH/JC1 infected in human HuH7.5 cells assessed as inhibition of viral protein levels at 6.25 uM in presence of simeprevir measured after 72 hrs by western blot analysis; format: functional, organism-based; conditions: Hepacivirus hominis; how it was run: as §1
Hepatitis C virus [4] = experiment: Synergistic antiviral activity against HCV J6/JFH/JC1 infected in human HuH7.5 cells assessed as combination index measured after 72 hrs in presence of daclatasvir by Chou-Talalay method; format: functional, Hepacivirus hominis
Hepatitis C virus [5] = experiment: Synergistic antiviral activity against HCV J6/JFH/JC1 infected in human HuH7.5 cells assessed as combination index measured after 72 hrs in presence of sofosbuvir by Chou-Talalay method; format: functional, Hepacivirus hominis
[6] = Resistance ratio of EC50 for antiviral activity against HCV J6/JFH/JC1 harboring S282T mutant infected in human Huh7.5 cells to EC50 for antiviral activity against wild-type HCV J6/JFH/JC1 infected in human Huh7.5 cells; format: functional
[7] = Resistance ratio of EC50 for antiviral activity against HCV J6/JFH/JC1 harboring D168V mutant infected in human Huh7.5 cells to EC50 for antiviral activity against wild-type HCV J6/JFH/JC1 infected in human Huh7.5 cells; format: functional
Hepatitis C virus [8] = experiment: Antiviral activity against HCV J6/JFH/JC1 harboring D168V mutant infected in human Huh7.5 cells assessed as inhibition of viral replication measured after 72 hrs by qRT-PCR analysis; format: functional, organism-based, Hepacivirus hominis; conditions: J6/JFH/JC1, Huh7.5, 72 h
Hepatitis C virus [9] = experiment: Antiviral activity against wild-type HCV J6/JFH/JC1 infected in human Huh7.5 cells assessed as inhibition of viral replication measured after 72 hrs by qRT-PCR analysis; format: functional, organism-based, Hepacivirus hominis; conditions: J6/JFH/JC1, Huh7.5, 72 h
How it was run: (§2)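 Huh7.5 cells seeded at 3 × 10^4/cm2 and incubated 24 h. Infected with wild-type HCVcc stock (45 IU/cell) with compound or solvent control added at the same time. After 72 h, intracellular RNA measured by one-step qRT-PCR and core protein by Western blot. EC50 by Reed & Muench method, mean ± SD from three independent experiments.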

Hepatitis C virus [10] = experiment: Antiviral activity against HCV infected in human HuH7.5 cells assessed as inhibition of viral protein level during early stage at 6.25 to 25 uM incubated for 2 hrs prior to compound washout followed by supplementation of fresh culture medium and measured after 72 hrs by Western blot analysis; format: functional, organism-based; conditions: Hepacivirus hominis; Huh-7; dose 6.25-25 µM
How it was run: (§3)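 Huh7.5 cells seeded 24 h earlier, infected with HCV (150 IU/cell) with simultaneous compound or solvent control for 2 h. Cells washed with PBS and given fresh medium. Intracellular RNA (qRT-PCR) and protein (Western blot) extracted at 72 h.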

Hepatitis C virus [11] = experiment: Antiviral activity against HCV infected in human HuH7.5 cells assessed as inhibition of viral RNA levels during early stage at 6.25 to 25 uM incubated for 2 hrs prior to compound washout followed by supplementation of fresh culture medium and measured after 72 hrs by qRT-PCR analysis; format: functional, organism-based; conditions: Hepacivirus hominis; Huh-7; dose 6.25-25 µM; how it was run: as §3
Huh7.5 = experiment: Effect on Hsc70 expression level in human Huh7.5 cells at 6.25 to 25 uM by Western blot analysis; format: functional, cell-based; conditions: dose 6.25-25 µM
Hepacivirus hominis [12] = experiment: Inhibition of HCV NS5B polymerase
[13] = Antiviral activity against HCV subtype 2a J6/JFH/JC1 infected in human Huh7.5 cells assessed as reduction in viral RNA levels measured after 72 hrs by qRT-PCR analysis; conditions: Hepatitis C virus, J6/JFH/JC1, Huh7.5, 72 h
Hepatitis C virus [14] = experiment: Antiviral activity against wild-type HCV infected in human HuH7.5 cells assessed as reduction in viral protein levels at 6.25 to 100 uM measured after 72 hrs by Western blot assay; format: functional, organism-based; conditions: Hepacivirus hominis, dose 6.25-100 µM; how it was run: as §2
Hepacivirus hominis [15] = experiment: Inhibition of HCV NS5A
[16] = target: T1, Chondroitin sulfate N-acetylgalactosaminyltransferase 1 (Homo sapiens) (UniProt Q8TDX6); experiment: Destabilization of CSGalNacT-1 in HCV infected human HuH7.5 cells assessed as reduction in CSGalNacT-1 mRNA levels at 6.25 to 100 uM measured after 72 hrs by qRT-PCR analysis; conditions: dose 6.25-100 µM
T1 sequence (whole entry): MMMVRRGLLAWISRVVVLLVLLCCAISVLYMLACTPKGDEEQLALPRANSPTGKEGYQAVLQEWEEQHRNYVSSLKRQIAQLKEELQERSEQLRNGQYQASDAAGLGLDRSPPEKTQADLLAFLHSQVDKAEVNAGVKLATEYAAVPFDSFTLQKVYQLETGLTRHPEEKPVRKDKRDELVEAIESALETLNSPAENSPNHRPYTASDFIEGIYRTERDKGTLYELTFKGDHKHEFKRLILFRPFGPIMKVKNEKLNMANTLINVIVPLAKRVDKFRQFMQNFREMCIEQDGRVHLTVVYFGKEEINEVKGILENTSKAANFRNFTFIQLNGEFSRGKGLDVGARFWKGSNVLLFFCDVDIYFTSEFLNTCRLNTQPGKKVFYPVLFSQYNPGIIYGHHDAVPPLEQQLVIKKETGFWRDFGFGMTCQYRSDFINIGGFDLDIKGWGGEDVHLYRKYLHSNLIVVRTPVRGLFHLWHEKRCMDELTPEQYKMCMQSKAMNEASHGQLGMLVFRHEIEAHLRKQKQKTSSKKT
How it was run: (§4)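 Huh7.5 cells infected with HCV (45 IU/cell) and exposed to compound for 72 h. CSGalNAcT-1 protein measured by Western blot and mRNA by qRT-PCR. Error bars are SD of three independent experiments.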

[17] = target: T1, Chondroitin sulfate N-acetylgalactosaminyltransferase 1 (Homo sapiens); experiment: Destabilization of CSGalNacT-1 in human Huh7.5 cells assessed as reduction in CSGalNacT-1 mRNA levels at 6.25 to 100 uM measured after 72 hrs by qRT-PCR analysis; format: cell-based; conditions: dose 6.25-100 µM
[18] = target: T1, Chondroitin sulfate N-acetylgalactosaminyltransferase 1 (Homo sapiens); experiment: Destabilization of CSGalNacT-1 in human Huh7.5 cells assessed as reduction in CSGalNacT-1 expression measured after 72 hrs by Western blot analysis; format: cell-based; conditions: dose 6.25-100 µM
[19] = target: T1, Chondroitin sulfate N-acetylgalactosaminyltransferase 1 (Homo sapiens); experiment: Destabilization of CSGalNacT-1 in HCV infected human HuH7.5 cells assessed as reduction in CSGalNacT-1 protein levels measured after 72 hrs by Western blot analysis; conditions: dose 6.25-100 µM; how it was run: as §4
[20] = target: T1, Chondroitin sulfate N-acetylgalactosaminyltransferase 1 (Homo sapiens); experiment: Destabilization of CSGalNacT-1 in human Huh7.5 cells assessed as reduction in CSGalNacT-1 mRNA levels by gene chip assay; format: cell-based

## COc1cc(/C=C/c2ccccc2)c(C(=O)O)c(O)c1CC=C(C)C
Hepacivirus hominis [1]
  inhibition: inactive
Hepatitis C virus [2]
  Activity: Active
Hepatitis C virus [3]
  Activity: Active
Hepatitis C virus [4]
  CI: 0.76
Hepatitis C virus [5]
  CI: 0.693
[6]
  Ratio EC50: 2.8
[7]
  Ratio EC50: 1.3
Hepatitis C virus [8]
  pEC50: 5.42
Hepatitis C virus [9]
  pEC50: 5.52
Hepatitis C virus [10]
  Activity: inactive
Hepatitis C virus [11]
  Activity: inactive
Huh7.5
  Activity: inactive
Hepacivirus hominis [12]
  inhibition: inactive
[13]
  pEC50: 5.50
Hepatitis C virus [14]
  Activity: Active
Hepacivirus hominis [15]
  inhibition: inactive
[16]
  Activity: inactive
[17]
  Activity: inactive
[18]
  Activity: Dose-dependent effect
[19]
  Activity: Dose-dependent effect
[20]
  Activity: Active
